# Laboratory results reported in ChEMBL document CHEMBL5523707, “Novel Inhibitory Site Revealed by XAP044 Mode of Action on the Metabotropic Glutamate 7 Receptor Venus Flytrap Domain” (J Med Chem, 2024).
# Calls of active or inactive are those of the source. The calls are words filed in the database; no cut-off is given here.
# Tests used:
# [1] = Antagonist activity against LSP4-202-induced rat mGlu7 K233A mutant assessed as decrease in LSP4-202 potency by measuring LSP4-202 pEC50
# Rattus norvegicus [2] = organism: Rattus norvegicus; assay: Ratio of pEC50 for antagonist activity against LSP4-202 induced wild type rat mGlu7 assessed as decrease in LSP4-202 potency by measuring LSP4-202 pEC50 at 1 uM to pEC50 for LSP4-202-induced wild type rat mGlu7
# [3] = Antagonist activity against LSP4-202-induced rat mGlu7 K233D mutant assessed as decrease in LSP4-202 potency by measuring LSP4-202 pEC50
# Rattus norvegicus [4] = organism: Rattus norvegicus; assay: Ratio of pEC50 for antagonist activity against LSP4-202-induced rat mGlu7 S237A mutant assessed as decrease in LSP4-202 potency to pEC50 for LSP4-202-induced rat mGlu7 S237A mutant; details: filed as antagonist
# Rattus norvegicus [5] = organism: Rattus norvegicus; assay: Ratio of pEC50 for antagonist activity against LSP4-202 induced wild type rat mGlu7 assessed as decrease in LSP4-202 potency by measuring LSP4-202 pEC50 at 30 uM to pEC50 for LSP4-202-induced wild type rat mGlu7
# [6] = Antagonist activity against LSP4-202-induced rat mGlu7 S229A mutant assessed as decrease in LSP4-202 potency by measuring LSP4-202 pEC50
# [7] = Antagonist activity against LSP4-202-induced rat mGlu7 […] mutant assessed as decrease in LSP4-202 potency by measuring LSP4-202 pEC50 at 100 uM
# Rattus norvegicus [8] = organism: Rattus norvegicus; assay: Ratio of pEC50 for antagonist activity against LSP4-202 induced wild type rat mGlu7 assessed as decrease in LSP4-202 potency by measuring LSP4-202 pEC50 at 3 uM to pEC50 for LSP4-202-induced wild type rat mGlu7
# Rattus norvegicus [9] = organism: Rattus norvegicus; assay: Ratio of pEC50 for antagonist activity against LSP4-202 induced rat mGlu7 S229A mutant assessed as decrease in LSP4-202 potency by measuring LSP4-202 pEC50 at 30 uM to pEC50 for LSP4-202-induced rat mGlu7 S229A mutant
# Rattus norvegicus [10] = organism: Rattus norvegicus; assay: Ratio of pEC50 for antagonist activity against LSP4-202-induced rat mGlu7 K233S mutant assessed as decrease in LSP4-202 potency to pEC50 for LSP4-202-induced rat mGlu7 K233S mutant; details: filed as antagonist
# Rattus norvegicus [11] = organism: Rattus norvegicus; assay: Ratio of pEC50 for antagonist activity against LSP4-202 induced wild type rat mGlu7 assessed as decrease in LSP4-202 potency by measuring LSP4-202 pEC50 at 10 uM to pEC50 for LSP4-202-induced wild type rat mGlu7
# [12] = Antagonist activity against LSP4-202-induced rat mGlu7 […] mutant assessed as decrease in LSP4-202 potency by measuring LSP4-202 pEC50 at 30 uM
# Rattus norvegicus [13] = organism: Rattus norvegicus; assay: Ratio of pEC50 for antagonist activity against LSP4-202 induced rat mGlu7 S229A mutant assessed as decrease in LSP4-202 potency by measuring LSP4-202 pEC50 at 10 uM to pEC50 for LSP4-202-induced rat mGlu7 S229A mutant
# [14] = target: T1, Metabotropic glutamate receptor 7 (Rattus norvegicus, UniProt P35400); assay: Antagonist activity against rat mGlu7 activation transfected in HEK293 cells co-transfected with chimeric Gqi9 incubated for 24 hrs in presence of LSP4-2022 by IP-one HTRF assay; format: functional, cell-based; details: read-out: IC50
# T1 sequence (P35400 whole entry): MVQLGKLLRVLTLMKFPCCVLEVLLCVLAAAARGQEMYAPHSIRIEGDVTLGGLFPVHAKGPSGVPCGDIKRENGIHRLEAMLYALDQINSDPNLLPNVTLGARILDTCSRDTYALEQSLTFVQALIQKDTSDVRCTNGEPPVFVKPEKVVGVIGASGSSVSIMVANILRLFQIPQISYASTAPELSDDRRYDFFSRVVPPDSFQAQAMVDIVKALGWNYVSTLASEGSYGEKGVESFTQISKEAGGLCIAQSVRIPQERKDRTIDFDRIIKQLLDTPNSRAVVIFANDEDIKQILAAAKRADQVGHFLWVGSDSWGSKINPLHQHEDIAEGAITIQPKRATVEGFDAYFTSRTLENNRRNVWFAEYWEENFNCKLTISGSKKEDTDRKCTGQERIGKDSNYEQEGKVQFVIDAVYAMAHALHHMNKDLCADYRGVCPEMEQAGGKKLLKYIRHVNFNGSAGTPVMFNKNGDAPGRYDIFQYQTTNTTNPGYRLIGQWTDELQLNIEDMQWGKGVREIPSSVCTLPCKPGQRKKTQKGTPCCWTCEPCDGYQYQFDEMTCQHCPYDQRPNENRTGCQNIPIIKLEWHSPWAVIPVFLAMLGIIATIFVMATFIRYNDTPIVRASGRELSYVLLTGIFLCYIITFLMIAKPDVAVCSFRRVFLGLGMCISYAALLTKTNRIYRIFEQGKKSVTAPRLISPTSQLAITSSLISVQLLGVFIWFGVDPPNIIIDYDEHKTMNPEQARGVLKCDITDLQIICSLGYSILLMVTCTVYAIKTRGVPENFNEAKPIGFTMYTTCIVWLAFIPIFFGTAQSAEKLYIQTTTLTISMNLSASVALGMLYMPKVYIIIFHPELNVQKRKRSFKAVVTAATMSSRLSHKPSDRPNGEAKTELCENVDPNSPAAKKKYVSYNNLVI
# Procedure, shortened: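 Inhibition curves were run with increasing inhibitor concentrations against IP1 production by 30 µM LSP4-2022. Rat mGlu7 was co-expressed with Gqα9 in HEK293 and assayed 24 h post-transfection with IP-One HTRF. IC50/pIC50 are means ± sem of independent experiments in triplicates. pIC50 compared to reference by unpaired t-test.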
# [15] = target: Metabotropic glutamate receptor 7 (Rattus norvegicus) (UniProt P35400); assay: Non-competitive antagonist activity against rat mGlu7 receptor assessed as decrease in L-AP4 effect at 1 to 100 uM; details: filed as antagonist, dose 1-100 µM
# Sequence of Metabotropic glutamate receptor 7 (Rattus norvegicus) (P35400 whole entry): as above
# Rattus norvegicus [16] = organism: Rattus norvegicus; assay: Ratio of pEC50 for antagonist activity against LSP4-202-induced wild type rat mGlu7 assessed as decrease in LSP4-202 potency to pEC50 for LSP4-202-induced wild type rat mGlu7; details: filed as antagonist
# [17] = Antagonist activity against LSP4-202-induced rat mGlu7 […] mutant assessed as decrease in LSP4-202 potency by measuring LSP4-202 pEC50 at 10 uM
# Rattus norvegicus [18] = organism: Rattus norvegicus; assay: Ratio of pEC50 for antagonist activity against LSP4-202-induced rat mGlu7 S229A mutant assessed as decrease in LSP4-202 potency to pEC50 for LSP4-202-induced rat mGlu7 S229A mutant; details: filed as antagonist
# Rattus norvegicus [19] = organism: Rattus norvegicus; assay: Ratio of pEC50 for antagonist activity at LSP4-202-induced rat mGlu7 K233D mutant assessed as decrease in LSP4-202 potency to pEC50 for LSP4-202-induced rat mGlu7 K233D mutant; details: filed as antagonist
# [20] = Antagonist activity against LSP4-202-induced rat mGlu7 S237A mutant assessed as decrease in LSP4-202 potency by measuring LSP4-202 pEC50
# [21] = target: T1, Metabotropic glutamate receptor 7; assay: Inhibition of [3H] -LY341495 binding to rat mGlu7 expressed in CHO cell membrane incubated for 30 mins in presence of LY341495 by liquid scintillation analysis; format: cell membranes
# Rattus norvegicus [22] = organism: Rattus norvegicus; assay: Ratio of pEC50 for antagonist activity against LSP4-202 induced rat mGlu7 S229A mutant assessed as decrease in LSP4-202 potency by measuring LSP4-202 pEC50 at 100 uM to pEC50 for LSP4-202-induced rat mGlu7 S229A mutant
# Rattus norvegicus [23] = organism: Rattus norvegicus; assay: Ratio of pEC50 for antagonist activity against LSP4-202-induced rat mGlu7 K233A mutant assessed as decrease in LSP4-202 potency to pEC50 for LSP4-202-induced rat mGlu7 K233A mutant; details: filed as antagonist
# [24] = target: Metabotropic glutamate receptor 7 (Rattus norvegicus) (UniProt P35400); assay: Antagonist activity against LSP4-202-induced rat mGlu7 activation transfected in HEK293 cells co-transfected with chimeric Gqi9 assessed as decrease in LSP4-202 potency by measuring LSP4-202 maximum efficacy at 30 to 100 uM incubated for 24 hrs by IP-one HTRF assay relative to control; format: functional, cell-based; details: filed as antagonist, dose 30-100 µM
# Procedure, shortened: (§1)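 IP-One HTRF IP1 read-out in HEK293 transiently expressing rat mGlu7 plus chimeric Gqα9, 24 h after electroporation. LSP4-2022 concentration-response was tested with derivatives at 30 or 100 µM. Gives pEC50, pEC50/pEC50 control ratio, and max as % of LSP4-2022 maximal effect over basal. Triplicates, n independent experiments; paired t-test.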
# [25] = Antagonist activity at LSP4-202-induced rat mGlu7 K233S mutant assessed as decrease in LSP4-202 potency by measuring LSP4-202 pEC50
# Rattus norvegicus [26] = organism: Rattus norvegicus; assay: Ratio of pEC50 for antagonist activity against LSP4-202-induced rat mGlu7 activation transfected in HEK293 cells co-transfected with chimeric Gqi9 assessed as decrease in LSP4-202 potency to pEC50 for LSP4-202-induced rat mGlu7 activation transfected in HEK293 cells co-transfected with chimeric Gqi9; format: cell-based; procedure, shortened: as §1
compound,measurement,setting,value
O=c1c(Oc2ccc(I)cc2)coc2cc(O)ccc12,pEC50,[1],3.58
same,Ratio,Rattus norvegicus [2],0.96
same,pEC50,[3],3.56
same,Ratio,Rattus norvegicus [4],0.78
same,Ratio,Rattus norvegicus [5],0.83
same,pEC50,[6],4.99
same,EC50,[7],10.9 µM
same,pEC50,[7],4.99
same,Ratio,Rattus norvegicus [8],0.94
same,Ratio,Rattus norvegicus [9],0.9
same,Ratio,Rattus norvegicus [10],0.88
same,Ratio,Rattus norvegicus [11],0.91
same,EC50,[12],49.5 µM
same,pEC50,[12],4.32
same,Ratio,Rattus norvegicus [13],0.96
same,IC50,[14],4.33 µM
same,Activity,[15],Active
same,Ratio,Rattus norvegicus [16],0.83
same,EC50,[17],25 µM
same,pEC50,[17],4.6
same,Ratio,Rattus norvegicus [18],1.02
same,Ratio,Rattus norvegicus [19],0.93
same,pEC50,[20],3.7
same,IC50,[21],0.08 µM
same,Ratio,Rattus norvegicus [22],1
same,Ratio,Rattus norvegicus [23],0.88
same,Emax,[24],96.4%
same,pEC50,[25],4.25
same,Ratio,Rattus norvegicus [26],0.82
